The source of these data is ChEMBL document CHEMBL4393701, “Appendix A. dithioloquinolinethiones as new potential multitargeted antibacterial and antifungal agents: Synthesis, biological evaluation and molecular docking studies” (2019).

Experiment [1] concerns Salmonella typhimurium. In words: Bactericidal activity against Salmonella typhimurium ATCC 13311 incubated for 24 hrs followed by re-plating on tryptic soy broth. Format: functional, Salmonella enterica subsp. enterica serovar Typhimurium. The settings on record: Salmonella enterica, ATCC 13311, 24 h. Summed up:
(§1)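 Bacteria were grown in tryptic soy broth, 1.0×10^4 CFU per well, with compounds in 5% DMSO at 0.001-1.0 mg/ml for 24 h at 37 °C. Then 10 µL was subcultured into fresh TSB. MBC is the lowest concentration showing no growth after subculture, taken as 99.5% kill of the original inoculum. Duplicates, repeated three times.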

Experiment [2] relates to Pseudomonas aeruginosa. As to the kind of experiment: Antibacterial activity against Pseudomonas aeruginosa ATCC 27853 after 24 hrs by iodonitrotetrazolium chloride dye based microdilution method. Format: functional. Conditions: ATCC 27853, 24 h. A digest of the protocol: (§2)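 Fresh overnight cultures adjusted spectrophotometrically to 1×10^5 CFU/mL, giving 1.0×10^4 CFU per well in tryptic soy broth. Compounds were dissolved in 5% DMSO and tested at 0.001-1.0 mg/ml by serial dilution; 5% DMSO was the negative control. After 24 h at 37 °C, 0.2 mg/mL INT solution was added for 30 min at 37 °C and OD read at 655 nm. MIC is the lowest concentration giving significant growth inhibition versus the positive control. Duplicates, repeated three times.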

For experiment [3], the system named is Enterobacter cloacae. In words: Antibacterial activity against Enterobacter cloacae clinical isolate after 24 hrs by iodonitrotetrazolium chloride dye based microdilution method. Format: functional. Summed up:
as §2

Experiment [4] has as its system Pseudomonas aeruginosa. In words: Bactericidal activity against Pseudomonas aeruginosa ATCC 27853 incubated for 24 hrs followed by re-plating on tryptic soy broth. Format: functional. The settings on record: ATCC 27853, 24 h. Summed up: as §1
In experiment [5] the test system is Enterobacter cloacae. In words: Bactericidal activity against Enterobacter cloacae incubated for 24 hrs followed by re-plating on tryptic soy broth. Format: functional. A digest of the protocol:
as §1

For experiment [6], the system named is Listeria monocytogenes. As to the kind of experiment: Antibacterial activity against Listeria monocytogenes NCTC 7973 after 24 hrs by iodonitrotetrazolium chloride dye based microdilution method. Format: functional. Conditions: NCTC 7973, 24 h. A digest of the protocol: as §2
Background: Dilution methods test growth across graded concentrations, often in twofold steps.

Experiment [7] has as its system Escherichia coli. As to the kind of experiment: Antibacterial activity against Escherichia coli ATCC 35210 after 24 hrs by iodonitrotetrazolium chloride dye based microdilution method. Format: functional. Conditions: ATCC 35210, 24 h. A digest of the protocol: as §2
For experiment [8], the system named is Staphylococcus aureus. As to the kind of experiment: Antibacterial activity against Staphylococcus aureus ATCC 6538 after 24 hrs by iodonitrotetrazolium chloride dye based microdilution method. Format: functional. Conditions: ATCC 6538, 24 h. A digest of the protocol: as §2
Experiment [9] deals with Listeria monocytogenes. In words: Bactericidal activity against Listeria monocytogenes NCTC 7973 incubated for 24 hrs followed by re-plating on tryptic soy broth. Format: functional. The settings on record: NCTC 7973, 24 h. A digest of the protocol: as §1
Experiment [10] has as its system Bacillus cereus. In words: Bactericidal activity against Bacillus cereus clinical isolate incubated for 24 hrs followed by re-plating on tryptic soy broth. Format: functional. A digest of the protocol: as §1
Experiment [11] has as its system Bacillus cereus. As to the kind of experiment: Antibacterial activity against Bacillus cereus clinical isolate after 24 hrs by iodonitrotetrazolium chloride dye based microdilution assay. Format: functional. A digest of the protocol:
as §2

The test system of experiment [12] is Salmonella typhimurium. In words: Antibacterial activity against Salmonella typhimurium ATCC 13311 after 24 hrs by iodonitrotetrazolium chloride dye based microdilution method. Format: functional, Salmonella enterica subsp. enterica serovar Typhimurium. Conditions: Salmonella enterica, ATCC 13311, 24 h. Summed up:
as §2

The subject of experiment [13] is Micrococcus flavus. As to the kind of experiment: Bactericidal activity against Micrococcus flavus ATCC 10240 incubated for 24 hrs followed by re-plating on tryptic soy broth. Conditions: ATCC 10240, 24 h. Format: functional. A digest of the protocol: as §1
Experiment [14] has as its system Staphylococcus aureus. In words: Bactericidal activity against Staphylococcus aureus ATCC 6538 incubated for 24 hrs followed by re-plating on tryptic soy broth. Format: functional. The settings on record: ATCC 6538, 24 h. Summed up:
as §1

The subject of experiment [15] is Micrococcus flavus. In words: Antibacterial activity against Micrococcus flavus ATCC 10240 after 24 hrs by iodonitrotetrazolium chloride dye based microdilution method. Format: functional. The settings on record: ATCC 10240, 24 h. Summed up: as §2
For experiment [16], the system named is Escherichia coli. As to the kind of experiment: Bactericidal activity against Escherichia coli ATCC 35210 incubated for 24 hrs followed by re-plating on tryptic soy broth. Format: functional. The settings on record: ATCC 35210, 24 h. Summed up:
as §1

Experiment [17] has as its system Penicillium cyclopium. In words: Antifungal activity against Penicillium verrucosum var. cyclopium food isolate after 72 hrs by microdilution technique. Format: functional. A digest of the protocol: (§3)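 Spores were washed off malt agar with 0.85% saline containing 0.1% Tween 80 and adjusted to about 1.0×10^5 per well. Compounds in 5% DMSO were serially diluted (0.001-1.0 mg/ml) in malt broth with inoculum. Plates were shaken at 160 rpm for 72 h at 28 °C. MIC is the lowest concentration without visible growth under a binocular microscope. Three independent experiments in duplicate.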

Experiment [18] concerns Aspergillus versicolor. In words: Antifungal activity against Aspergillus versicolor ATCC 11730 after 72 hrs by microdilution method. Format: functional. The settings on record: ATCC 11730, 72 h. Summed up:
as §3

The test system of experiment [19] is Aspergillus niger. As to the kind of experiment: Antifungal activity against Aspergillus niger ATCC 6275 after 72 hrs by microdilution technique. Conditions: ATCC 6275, 72 h. Format: functional. A digest of the protocol:
as §3

In experiment [20] the test system is Trichoderma viride. As to the kind of experiment: Antifungal activity against Trichoderma viride IAM 5061 after 72 hrs by microdilution technique. Conditions: IAM 5061, 72 h. Format: functional. Summed up: as §3
The subject of experiment [21] is Penicillium ochrochloron. In words: Fungicidal activity against Penicillium ochrochloron ATCC 9112 incubated for 72 hrs followed by sub-culturing on broth malt medium and measured after 72 hrs. Format: functional. The settings on record: ATCC 9112, 72 h. Summed up: (§4)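 After 72 h exposure in malt broth, 2 µL from test wells was subcultured into wells holding 100 µL broth and incubated a further 72 h at 28 °C. MFC is the lowest concentration with no visible growth, taken as 99.5% kill of the original inoculum. Three independent experiments in duplicate.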

In experiment [22] the test system is Penicillium ochrochloron. As to the kind of experiment: Antifungal activity against Penicillium ochrochloron ATCC 9112 after 72 hrs by microdilution technique. Format: functional. The settings on record: ATCC 9112, 72 h. A digest of the protocol:
as §3

The subject of experiment [23] is Aspergillus fumigatus. In words: Fungicidal activity against Aspergillus fumigatus ATCC 1022 incubated for 72 hrs followed by sub-culturing on broth malt medium and measured after 72 hrs. The settings on record: ATCC 1022, 72 h. Format: functional. A digest of the protocol: as §4
Experiment [24] can be described thus: Antifungal activity against Penicillium funiculosum ATCC 36839 after 72 hrs by microdilution technique. Format: functional. Conditions: Talaromyces pinophilus, ATCC 36839, 72 h. Summed up:
as §3

For experiment [25], the system named is Aspergillus niger. In words: Fungicidal activity against Aspergillus niger ATCC 6275 incubated for 72 hrs followed by sub-culturing on broth malt medium and measured after 72 hrs. Format: functional. The settings on record: ATCC 6275, 72 h. Summed up: as §4
Experiment [26] can be described thus: Fungicidal activity against Penicillium funiculosum ATCC 36839 incubated for 72 hrs followed by sub-culturing on broth malt medium and measured after 72 hrs. Format: functional. The settings on record: Talaromyces pinophilus, ATCC 36839, 72 h. A digest of the protocol: as §4
The subject of experiment [27] is Aspergillus fumigatus. As to the kind of experiment: Antifungal activity against Aspergillus fumigatus ATCC 1022 after 72 hrs by microdilution technique. Conditions: ATCC 1022, 72 h. Format: functional. Summed up:
as §3

Experiment [28] concerns Aspergillus versicolor. In words: Fungicidal activity against Aspergillus versicolor ATCC 11730 incubated for 72 hrs followed by sub-culturing on broth malt medium and measured after 72 hrs. Format: functional. The settings on record: ATCC 11730, 72 h. Summed up: as §4
Experiment [29] concerns Aspergillus ochraceus. As to the kind of experiment: Antifungal activity against Aspergillus ochraceus ATCC 12066 after 72 hrs by microdilution technique. Format: functional. Conditions: ATCC 12066, 72 h. Summed up:
as §3

Experiment [30] relates to Trichoderma viride. As to the kind of experiment: Fungicidal activity against Trichoderma viride IAM 5061 incubated for 72 hrs followed by sub-culturing on broth malt medium and measured after 72 hrs. Format: functional. Conditions: IAM 5061, 72 h. A digest of the protocol: as §4
The subject of experiment [31] is Aspergillus ochraceus. In words: Fungicidal activity against Aspergillus ochraceus ATCC 12066 incubated for 72 hrs followed by sub-culturing on broth malt medium and measured after 72 hrs. Format: functional. Conditions: ATCC 12066, 72 h. A digest of the protocol:
as §4

Experiment [32] relates to Penicillium cyclopium. In words: Fungicidal activity against Penicillium verrucosum var. cyclopium food isolate incubated for 72 hrs followed by sub-culturing on broth malt medium and measured after 72 hrs. Format: functional. A digest of the protocol: as §4

Values after ≈ are worked out from the molar mass of the structure shown.

As usually defined, the MBC is the lowest tested concentration that kills the bacteria rather than only halting them. A higher MBC goes with weaker bactericidal potency. As for `CN[C@@H]1[C@H](O[C@H]2[C@H](O[C@H]3[C@H](O)[C@@H](O)[C@H](N=C(N)N)[C@@H](O)[C@@H]3N=C(N)N)O[C@@H](C)[C@]2(O)C=O)O[C@@H](CO)[C@H](O)[C@H]1O` [STREPTOMYCIN], the MBC was determined as 86 µM (≈ 50 µg/mL) against Salmonella typhimurium [1]; 344 µM (≈ 200 µg/mL) in the experiment on Pseudomonas aeruginosa [4]; 344 µM (≈ 200 µg/mL) with Enterobacter cloacae [5]; 516 µM (≈ 300 µg/mL) against Listeria monocytogenes [9]; 86 µM (≈ 50 µg/mL) with Bacillus cereus [10]; 172 µM (≈ 100 µg/mL) in the experiment with Micrococcus flavus [13]. In addition, the MBC in the experiment with Staphylococcus aureus [14] and in the experiment with Escherichia coli [16] was 344 µM (≈ 200 µg/mL) in each case. Moreover, the MIC with Pseudomonas aeruginosa [2] came out at 172 µM (≈ 100 µg/mL); with Enterobacter cloacae [3] it was 270 µM (≈ 157 µg/mL); against Listeria monocytogenes [6] it was 258 µM (≈ 150 µg/mL); in the experiment on Escherichia coli [7] it was 270 µM (≈ 157 µg/mL); against Staphylococcus aureus [8], 172 µM (≈ 100 µg/mL); against Bacillus cereus [11], 43 µM (≈ 25 µg/mL). Besides, the MIC against Salmonella typhimurium [12] stood at 43 µM (≈ 25 µg/mL); against Micrococcus flavus [15], 86 µM (≈ 50 µg/mL).
As for `CC(=O)N1CCN(c2ccc(OCC3COC(Cn4ccnc4)(c4ccc(Cl)cc4Cl)O3)cc2)CC1` (stereo not drawn) [KETOCONAZOLE], the MIC with Penicillium cyclopium [17] came out at 38 ×10⁻² mM; with Aspergillus versicolor [18] it was 285 ×10⁻² mM; in the experiment on Aspergillus niger [19], 38 ×10⁻² mM; against Trichoderma viride [20] it was 475 ×10⁻² mM; in the experiment with Penicillium ochrochloron [22], 38 ×10⁻² mM; in [24] it was 380 ×10⁻² mM. Also, the MIC with Aspergillus fumigatus [27] and in the experiment on Aspergillus ochraceus [29] was 38 ×10⁻² mM each time. Also, the MFC came out at 95 ×10⁻² mM against Penicillium ochrochloron [21]; 95 ×10⁻² mM against Aspergillus fumigatus [23]; 95 ×10⁻² mM with Aspergillus niger [25]; 380 ×10⁻² mM in experiment [26]; 380 ×10⁻² mM in the experiment on Aspergillus versicolor [28]; 570 ×10⁻² mM with Trichoderma viride [30]. Further, the MFC came out at 95 ×10⁻² mM against Aspergillus ochraceus [31] and 57 ×10⁻² mM with Penicillium cyclopium [32].
`CC1(C)S[C@@H]2[C@H](NC(=O)[C@H](N)c3ccccc3)C(=O)N2[C@H]1C(=O)O` [AMPICILLIN]: the MBC against Salmonella typhimurium [1] came to 380 µM (≈ 133 µg/mL); in the experiment with Pseudomonas aeruginosa [4], 492 µM (≈ 172 µg/mL); with Enterobacter cloacae [5], 1240 µM (≈ 433 µg/mL); against Listeria monocytogenes [9], 744 µM (≈ 260 µg/mL); with Bacillus cereus [10] it was 372 µM (≈ 130 µg/mL); in the experiment on Micrococcus flavus [13], 372 µM (≈ 130 µg/mL). Besides, the MBC against Staphylococcus aureus [14] was determined as 372 µM (≈ 130 µg/mL); in the experiment with Escherichia coli [16], 1240 µM (≈ 433 µg/mL). Moreover, the MIC with Pseudomonas aeruginosa [2] is 372 µM (≈ 130 µg/mL); against Enterobacter cloacae [3] it was 744 µM (≈ 260 µg/mL); in the experiment with Listeria monocytogenes [6] it was 372 µM (≈ 130 µg/mL); in the experiment on Escherichia coli [7], 744 µM (≈ 260 µg/mL); in the experiment with Staphylococcus aureus [8] it was 248 µM (≈ 86.7 µg/mL); with Bacillus cereus [11], 248 µM (≈ 86.7 µg/mL). Besides, the MIC with Salmonella typhimurium [12] and in the experiment on Micrococcus flavus [15] was 248 µM (≈ 86.7 µg/mL) throughout.
